Molecules are shown by their SMILES.

This series can be described thus: Toxicity liver stage against HepG2, at 10uM. Also on record: test concentration 10 uM, cell line HepG2-A16-CD81EGFP. Conditions: human, HepG2-A16-CD81EGFP cells; read-out: INHIBITION
The series is classed as cell-based. The method in brief: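 Uninfected HepG2-A16-CD81EGFP cells, 3 × 10^3 per well, 1536-well, plated on prespotted compound at 10 μM final, parasite-free screening media added to match infected plates; puromycin 10 μM positive, DMSO 0.5% negative; run in parallel with 48 h PbLuc assay at 37 °C, 5% CO2; viability by CellTiter-Glo luminescence, normalized to controls.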
As to `CCN(CC)C1(Cc2cc(-c3ccccn3)on2)COC1`, the cytotoxicity at 10 µM is 1.41%.
In the case of `O=C1Nc2ccccc2/C1=C1\CCCCN1`, the cytotoxicity at 10 µM turned out to be 4.95%.
In the case of `COCCNC(=O)CNC(=O)c1nc(Cc2c(Cl)cccc2Cl)no1` it was 5.64%.
The figure for `COCCN1C[C@H]2CCN(C(=O)c3cc(C)on3)CC[C@H]2S1(=O)=O` is -1.69%.
The figure for `O=C(c1ccco1)N1CCC2(CCC(=O)N2Cc2ccncc2)CC1` is 1.29%; for `CN(C)CCOCC1CN(C(=O)c2cccnc2)Cc2ccnn2C1` (stereo not given) it is 5.57%; for `CCC1=N[C@@]2(CC[C@@H]3CN(C(=O)Nc4ccccc4)C[C@@H]32)C(=O)N1CC` it is 2.93%.
Take `Cc1occc1C(=O)N1CC(C(=O)N2CCOCC2)C2(CCOCC2)C1` (stereo not given): the cytotoxicity at 10 µM was 7.37%.
The figure for `CCC1=N[C@@]2(CC[C@@H]3CN(S(=O)(=O)CC(C)C)C[C@@H]32)C(=O)N1CC1CC1` is 0.457%.
In the case of `COCC1CN(C(=O)C2=CCCCC2)Cc2cnn(CC3CC3)c21` (stereo not given) it was 3.46%; in that of `COc1ccc(Nc2nc3c(C)nn(C)c3c(=O)n2C)cc1`, -0.103%.
In the case of `CSCc1cccc(S(=O)(=O)Nc2cc(C)on2)c1` it was 6.27%.
Regarding `COc1ccc(-c2cc3nc(CCNC(=O)C4CC4)nn3cn2)cc1`, the cytotoxicity at 10 µM amounted to 8.38%.
With `CC(=O)N1CCC(C)(c2cc(C(=O)NCC3CC3)nc(C)n2)CC1`, the cytotoxicity at 10 µM is 2.87%.
In the case of `COCCN1CCC(C)(c2cc(O)[nH]n2)CC1` it was 2.02%; in that of `Cc1ncc(CN)c(-c2cn(C)c3ccccc23)n1`, 2.97%.
The figure for `Cc1ccc(C)c2c(C)c(C(=O)NCC[S+](C)[O-])[nH]c12` (stereo not given) is 3.03%; for `Cc1ncc(CN(C)C)c(C2CCCN2c2ncccn2)n1` (stereo not given) it is -0.6%.
The figure for `O=C(CCn1c(C(F)(F)F)cc2cccnc21)NC1CCCC1` is -14.3%; for `Cc1nc(C)n(CC(=O)N2CCc3ncc(Cl)cc3C2)n1` it is -18.8%.
For the compound `COc1ccccc1C1=NOC(CC2(C(=O)NCCO)CCOCC2)C1` (stereo not given), the cytotoxicity at 10 µM is -26.2%.
Take `Cc1nc2ccc(C(=O)N3C[C@@H](O)[C@H](N4CCOCC4)C3)cc2[nH]1`: the cytotoxicity at 10 µM is -5.81%.
Consider `Cc1nc(O)c2nnn(C[C@H]3CCCN3C(=O)c3ccc(F)cc3)c2n1`, for which the cytotoxicity at 10 µM was -4.28%.
In the case of `CCCc1noc(C(C)N2CC(n3cccn3)C2)n1` (stereo not given) it was 2.13%.
Take `CN(CC(=O)N(C)C)Cc1ccc(C#N)cc1F`: the cytotoxicity at 10 µM was determined as 6.56%.
In the case of `CC(NC(=O)c1cccc[n+]1[O-])C1CC1` (stereo not given) it was 5.31%; in that of `CC1COCCN1C(=O)COc1ccc(Oc2ccccn2)cc1` (stereo not given), -8.87%; in that of `O=C(CCc1ccc(OC(F)(F)F)cc1)N1CCCS1(=O)=O`, 3.42%.
As for `CCCNC(=O)CCNC(=O)N1CCC(=Cc2ccccc2)CC1`, the cytotoxicity at 10 µM amounted to 1.47%.
The figure for `COCCNC(=O)N1CCN(c2cc(F)ccc2F)CC1` is -5.95%; for `COc1ccnc(NC(Cc2ccccc2)C(=O)N(C)C)n1` (stereo not given) it is 6.39%.
In the case of `Cn1ccc(C(=O)N2CCCC(CNS(C)(=O)=O)C2)cc1=O` (stereo not given) it was 0.193%; in that of `CCN(CC)C(=O)CCNC(=O)N(C)Cc1ccc(SC)c(OC)c1`, -7.9%.
The figure for `CC(C)C(=O)Nc1ccc(C(O)Cn2nc(-c3cccs3)oc2=O)cc1` (stereo not given) is -5.31%.
For the compound `CC(C)N1CCC(NC(=O)NC2CCOc3ccc(Br)cc32)CC1` (stereo not given), the cytotoxicity at 10 µM was -6.64%.
For the compound `CC(=O)NCCCNC(=O)Nc1ccccc1-n1nc(C)cc1C`, the cytotoxicity at 10 µM stood at 6.57%.
In the case of `CN(Cc1cccc(C#N)c1)S(=O)(=O)N1CCOCC1` it was 6.95%; in that of `Cc1nccn1-c1cc(CNC(=O)C2CCC(=O)NC2)ccn1` (stereo not given), 4.83%.
The figure for `Cc1nnc2ccc(N3CCC4(CCOC4)C3)nn12` (stereo not given) is 4.29%.
Turning to `CCC(=O)Nc1cc(Br)cn(C)c1=O`, the cytotoxicity at 10 µM is -1.34%.
The figure for `FC(F)COc1ccccc1NCc1nnsc1Cl` is -2.63%; for `O=C(NCCCc1cccs1)N1CCCCC1CCO` (stereo not given) it is 6.06%; for `CCCS(=O)(=O)N1CCCC1c1cccc(N(C)C)c1` (stereo not given) it is 1.62%.
On to `CC(C)C(C)NC(=O)CN1CCSCC1` (stereo not given), for which the cytotoxicity at 10 µM is -0.662%.
Take `CN(C)c1ccc(CCCNC(=O)NCC(O)c2ccsc2)cc1` (stereo not given): the cytotoxicity at 10 µM is -6.88%.
In the case of `CCOCCN1CCN(Cc2nnc(-c3ccco3)o2)CC1` it was -53.1%; in that of `COc1cccc(CNC(=O)Nc2ccc3[nH]nnc3c2)c1OC`, 3.2%.
As to `Cc1cc(=O)c(C(=O)Nc2cccc(CCN3CCCC3)c2)c[nH]1`, the cytotoxicity at 10 µM stood at 7.49%.
For `CCC1CCCN(S(=O)(=O)c2cnc3onc(C)c3c2)C1` (stereo not given), the cytotoxicity at 10 µM came to 4.72%.
In the case of `CCOc1cc(C(=O)NS(C)(=O)=O)cc(-c2ccccc2)c1OC` it was 12.5%; in that of `CC(C)c1nncn1CCNC(=O)c1c(O)cc(F)cc1F`, -1.99%; in that of `Cc1ccc2c(c1)OC(C)CN2C(=O)CCc1cscn1` (stereo not given), -48.5%.
In the case of `CC(C)NC(=O)COc1nc(C(C)(C)C)no1` it was -7.48%; in that of `CC(C)Cc1cc(C(=O)NCCc2ccc(S(C)(=O)=O)cc2)[nH]n1`, -8.93%.
In the case of `Cc1cccc(C(=O)N2CCn3cc(CNC(=O)CC4CC4)nc3C2)n1` it was -78.4%.
For `O=C(c1ccco1)N1CCCn2cnc(COCC3CC3)c2C1`, the cytotoxicity at 10 µM is -75.9%.
The figure for `c1ccc2c(c1)CN(c1ncnc3sc4c(c13)CCNC4)CCO2` is 5.08%; for `Cc1cc(C(F)(F)F)nc(CCNC(C)Cn2cncn2)n1` (stereo not given) it is 12%; for `CN1CCN([C@H]2CCN(C(=O)c3nn(C)cc3Cl)C[C@H]2CCCO)CC1` it is -2.86%.
The figure for `Cc1cnccc1N1CCN(C(=O)C2CC3(CCNCC3)CN2)CC1` (stereo not given) is -13.7%.
The figure for `O=C(Cc1cccnc1)NC1CCCN(CCCc2ccccc2)C1` (stereo not given) is 11.5%.
For `O=C(C1CCCN(C2CCOCC2)C1)N1Cc2ccccc2C1` (stereo not given), the cytotoxicity at 10 µM was 2.49%.
The figure for `C[C@@H]1CN(Cc2cc3ccccc3n2C)CC[C@@]1(O)C1CC1` is -2.07%; for `COc1cc(C)cc(C(C(=O)O)N2CCN(C3CCCC3)CC2)c1OC` (stereo not given) it is -4.27%; for `CN(C)CCC1CCCCN1Cc1cnc(-c2ccccn2)nc1` (stereo not given) it is 3.74%.
As to `Cc1cnc(C(=O)N(C)Cc2nc(-c3ccccn3)no2)cn1`, the cytotoxicity at 10 µM came out at 3.42%.
In the case of `CCN(CC)C(=O)[C@@H]1C[C@H](N)CN1c1noc(-c2ccccc2)n1` it was -49.8%.
As to `Cc1cc(C)n(CC(C)NCCn2nc(C)c(Cl)c2C)n1` (stereo not given), the cytotoxicity at 10 µM was -5.44%.
The figure for `O=C(c1cn(CCN2CCCCC2)nn1)N1CCCO1` is 5.87%.
The figure for `Cc1nc[nH]c1-c1nccn1CCN(C)S(C)(=O)=O` is -6.03%; for `Cc1nonc1CN(C)Cc1nc(-c2cccc(F)c2F)oc1C` it is -2.71%; for `CSc1nccc(N2CCC(NCc3nc(C)cc(C)n3)CC2)n1` it is 3.41%.
The figure for `CC(=O)c1cc(CN2C[C@@H](CN3CCC(O)CC3)[C@@H](CO)C2)n(C)c1` is 7.58%; for `COc1ccc([C@@H]2CN(C(=O)Cc3cccs3)C[C@H]2NC(C)=O)cc1` it is -1.16%.
Regarding `COc1ccc(F)c(CN2CC(=O)N(c3ccccc3C)CC2C)c1` (stereo not given), the cytotoxicity at 10 µM is -0.757%.
In the case of `O=C(O)c1cc(-c2ccc3c(c2)OCO3)cc(S(=O)(=O)NC2CC2)c1` it was 2.8%; in that of `CC(C)O[C@H]1CN(Cc2cnc3c(-c4ccccc4)cnn3c2)C[C@@H]1O`, 3.45%.
The figure for `CCN(CC)c1ccc(-c2ccc(C)c(S(N)(=O)=O)c2)nn1` is -7.99%; for `COc1cc(N2CCC(c3nccn3Cc3ccccn3)CC2)ncn1` it is -14.2%.
The figure for `CCN1CC2(CCN(C(=O)C3CSC(C)(C)C(=O)N3)CC2)CC1=O` (stereo not given) is 1.72%; for `O=C(c1cn2ccsc2n1)N1CCOCC(O)(CN2CCCC2)C1` (stereo not given) it is 4.6%; for `Cc1cccc(-n2c(C)cc(C(=O)NS(C)(=O)=O)c2C)c1` it is -4.08%.
Regarding `Cc1ccc(NC2CCN(C(=O)c3cc(C)sc3C)CC2)nn1`, the cytotoxicity at 10 µM is -5.59%.
On to `COc1cccc(CN2CCCC3(CCN(C(=O)N4CCCC4)C3)C2)c1` (stereo not given), for which the cytotoxicity at 10 µM is -4.34%.
As to `Cc1ccc(N2CCC3(CC2)CCN(C2CCOC2)CC3)nn1` (stereo not given), the cytotoxicity at 10 µM was 7.67%.
In the case of `CN(C)C(=O)[C@@H]1CCO[C@@H]2CCN(c3ncccn3)C[C@@H]21` it was 8.31%.
As for `Cn1cc(CN2CCCC23CCN(Cc2nccn2C)CC3)cn1`, the cytotoxicity at 10 µM is -5.64%.
In the case of `CC(C)NC(=O)C1CCC2(CCN(Cc3cnn(C)c3)CC2)CO1` (stereo not given), the cytotoxicity at 10 µM stood at 9.67%.
The figure for `Fc1cnc(N2CC[C@@H]3CN(Cc4ccncc4)CCO[C@@H]3C2)nc1` is 5.38%.
The figure for `Cc1nn(C)c(C)c1S(=O)(=O)N1C[C@@H]2C[C@@H](C)O[C@@H]2C1` is 0.788%; for `O=C(c1ccco1)N1CCOCC2(CCN(C3CCOCC3)C2)C1` (stereo not given) it is 3.07%; for `Cc1ncccc1NC(=O)[C@@H]1C[C@@H]2CCN(Cc3cccs3)C[C@H]2O1` it is -72.9%.
In the case of `Cn1cnc2c1C(COCc1ccccc1)N(Cc1cccnc1)CC2` (stereo not given) it was 9.61%.
With `c1cncc(C[C@H]2[C@H](N3CCOCC3)CCN2Cc2nccs2)c1`, the cytotoxicity at 10 µM was 8.82%.
For the compound `CC(C)n1nc(Cn2cccn2)c2c1CN(CC1CCOC1)C2` (stereo not given), the cytotoxicity at 10 µM was found to be 7.13%.

The values above are taken from ChEMBL document CHEMBL4513216, “Probing the Open Global Health Chemical Diversity Library for Multistage-Active Starting Points for Next-Generation Antimalarials” (ACS Infect Dis, 2020).
